Activity calls are given as the source filed them. The calls are words filed in the database; no cut-off is given here.
Assays:
Hepatitis C virus [1] = assay: Antiviral activity against HCV genotype 1b infected in human Huh-9-13 cells assessed as reduction in viral replication selected after 5 passages at 4 uM by quantitative RT-PCR; type: functional, organism-based; conditions: Hepacivirus hominis
How it was run: (§1)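 Resistant replicons were selected by passaging Huh 9-13 cells under 1 mg/ml G418 with gradually increasing inhibitor concentrations.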

Hepatitis C virus [2] = assay: Antiviral activity against HCV genotype 1b infected in human Huh-9-13 cells assessed as reduction in viral replication selected after 7 passages at 15 uM by quantitative RT-PCR relative to wild type virus; type: functional, Hepacivirus hominis; how it was run: as §1
Hepatitis C virus [3] = assay: Antiviral activity against HCV genotype 1b infected in human Huh-9-13 cells assessed as reduction in viral replication selected after 5 passages at 4 uM by quantitative RT-PCR relative to wild type virus; type: functional, Hepacivirus hominis; how it was run: as §1
Hepatitis C virus [4] = assay: Antiviral activity against HCV genotype 1b infected in human Huh-9-13 cells assessed as reduction in viral replication selected at 0.5 uM by quantitative RT-PCR; type: functional, organism-based; conditions: Hepacivirus hominis
Hepatitis C virus [5] = assay: Antiviral activity against HCV genotype 1b infected in human Huh-9-13 cells assessed as reduction in viral replication selected at 0.1 uM by quantitative RT-PCR; type: functional, organism-based; conditions: Hepacivirus hominis
Hepatitis C virus [6] = assay: Antiviral activity against compound-resistant HCV genotype 1b infected in human Huh-9-13 cells assessed as reduction in viral replication after 3 days by quantitative RT-PCR; type: functional, organism-based, Hepacivirus hominis; conditions: 72 h
How it was run: (§2)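 Huh 9-13 cells carrying a subgenomic HCV replicon were seeded at 5 x 10^3 cells/well in medium with G418 and incubated 24 h at 37°C. Serial dilutions were then added in G418-free medium for 3 days. Cells were lysed, heated 15 min at 75°C, and replicon RNA was quantified by RT-qPCR against a neomycin plasmid standard. EC50 is the 50% RNA reduction versus untreated cells.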

Hepatitis C virus [7] = assay: Antiviral activity against cyclosporine-resistant HCV genotype 1b infected in human Huh-9-13 cells assessed as reduction in viral replication after 3 days by quantitative RT-PCR; type: functional, organism-based, Hepacivirus hominis; conditions: 72 h; how it was run: as §2
Hepatitis C virus [8] = assay: Antiviral activity against 2'-C-methyl-2'-fluoro-cytidine-resistant HCV genotype 1b infected in human Huh-9-13 cells assessed as reduction in viral replication after 3 days by quantitative RT-PCR; type: functional, organism-based, Hepacivirus hominis; conditions: 72 h; how it was run: as §2
Hepatitis C virus [9] = assay: Antiviral activity against R479-resistant HCV genotype 1b infected in human Huh-9-13 cells assessed as reduction in viral replication after 3 days by quantitative RT-PCR; type: functional, organism-based, Hepacivirus hominis; conditions: 72 h; how it was run: as §2
Hepatitis C virus [10] = assay: Antiviral activity against BILN 2061-resistant HCV genotype 1b infected in human Huh-9-13 cells assessed as reduction in viral replication after 3 days by quantitative RT-PCR; type: functional, organism-based, Hepacivirus hominis; conditions: 72 h; how it was run: as §2
Hepatitis C virus [11] = assay: Antiviral activity against VX 950-resistant HCV genotype 1b infected in human Huh-9-13 cells assessed as reduction in viral replication after 3 days by quantitative RT-PCR; type: functional, organism-based, Hepacivirus hominis; conditions: 72 h; how it was run: as §2
Hepatitis C virus [12] = assay: Antiviral activity against HCV genotype 1b infected in human Huh-9-13 cells assessed as reduction in viral replication after 3 days by quantitative RT-PCR; type: functional, organism-based, Hepacivirus hominis; conditions: 72 h; how it was run: as §2
Hepatitis C virus [13] = assay: Antiviral activity against HCV genotype 1b infected in human Huh-9-13 cells assessed as reduction in viral replication selected after 1 passages at 0.82 uM by quantitative RT-PCR; type: functional, Hepacivirus hominis
How it was run: (§3)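 Huh 9-13 replicon cells were seeded at 3 x 10^5 per 25-cm2 flask without G418, with compound. They were passaged at about 90% confluence and reseeded at 3 x 10^5 with the same concentration. HCV RNA was measured by RT-qPCR at each passage as % of the untreated control at the same passage. In rebound, compound was removed and G418 (1,000 µg/ml) restored.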

Hepatitis C virus [14] = assay: Antiviral activity against HCV genotype 1b infected in human Huh-9-13 cells assessed as reduction in viral replication selected after 1 passages at 5 ug/ml by quantitative RT-PCR; type: functional, Hepacivirus hominis; how it was run: as §3
Hepatitis C virus [15] = assay: Antiviral activity against HCV genotype 1b infected in human Huh-9-13 cells assessed as reduction in viral replication selected after 2 passages at 5 ug/ml by quantitative RT-PCR; type: functional, organism-based; conditions: Hepacivirus hominis; how it was run: as §3
Hepatitis C virus [16] = assay: Antiviral activity against HCV genotype 1b infected in human Huh-9-13 cells assessed as reduction in viral replication selected after 2 passages at 1 ug/ml by quantitative RT-PCR; type: functional, organism-based; conditions: Hepacivirus hominis; how it was run: as §3
Hepatitis C virus [17] = assay: Antiviral activity against HCV genotype 1b infected in human Huh-9-13 cells assessed as reduction in viral replication selected after 6 passages at 2 uM by quantitative RT-PCR; type: functional, organism-based; conditions: Hepacivirus hominis; how it was run: as §1
Hepatitis C virus [18] = assay: Antiviral activity against HCV genotype 1b infected in human Huh-9-13 cells assessed as reduction in viral replication selected after 6 passages at 2 uM by quantitative RT-PCR relative to wild type virus; type: functional, Hepacivirus hominis; how it was run: as §1
Hepatitis C virus [19] = assay: Antiviral activity against HCV genotype 1b infected in human Huh-9-13 cells assessed as reduction in viral replication selected after 3 passages at 1 ug/ml by quantitative RT-PCR […]; type: functional, organism-based; conditions: Hepacivirus hominis
Hepatitis C virus [20] = assay: Antiviral activity against HCV genotype 1b infected in human Huh-9-13 cells assessed as reduction in viral replication selected after 7 passages at 5 ug/ml by quantitative RT-PCR […]; type: functional, organism-based; conditions: Hepacivirus hominis
Hepatitis C virus [21] = assay: Antiviral activity against HCV genotype 1b infected in human Huh-9-13 cells assessed as reduction in viral replication selected after 7 passages at 30 ug/ml by quantitative RT-PCR […]; type: functional, organism-based; conditions: Hepacivirus hominis
[22] = Cytotoxicity against human Huh-9-13 cells at 1 ug/ml after 3 days by MTT assay; type: cell-based; conditions: 72 h
[23] = Cytotoxicity against human Huh-9-13 cells at 5 ug/ml after 3 days by MTT assay; type: cell-based; conditions: 72 h
[24] = Cytotoxicity against human Huh-9-13 cells at 30 ug/ml after 3 days by MTT assay; type: cell-based; conditions: 72 h
Hepatitis C virus [25] = assay: Antiviral activity against HCV genotype 1b infected in human Huh-9-13 cells assessed as reduction in viral replication selected after 7 passages at 0.25 ug/ml by quantitative RT-PCR; type: functional, organism-based; conditions: Hepacivirus hominis
How it was run: (§4)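 Clearance-rebound in Huh 9-13 replicon cells over seven consecutive passages without G418, using twofold dilutions from 0.50 to 0.016 µg/ml. Rebound passages omitted compound under 1,000 µg/ml G418. Remaining HCV RNA was measured by RT-qPCR each passage as % of the untreated control at the same passage number.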

Hepatitis C virus [26] = assay: Antiviral activity against HCV genotype 1b infected in human Huh-9-13 cells assessed as reduction in viral replication selected after 8 passages at 0.25 ug/ml by quantitative RT-PCR; type: functional, organism-based; conditions: Hepacivirus hominis; how it was run: as §4
Hepatitis C virus [27] = assay: Antiviral activity against HCV genotype 1b infected in human Huh-9-13 cells assessed as reduction in viral replication selected after 5 passages at 1 uM by quantitative RT-PCR; type: functional, organism-based; conditions: Hepacivirus hominis; how it was run: as §1
Hepatitis C virus [28] = assay: Antiviral activity against HCV genotype 1b infected in human Huh-9-13 cells assessed as reduction in viral replication selected after 5 passages at 1 uM by quantitative RT-PCR relative to wild type virus; type: functional, Hepacivirus hominis
Hepatitis C virus [29] = assay: Antiviral activity against HCV genotype 1b infected in human Huh-9-13 cells assessed as reduction in viral replication selected after 2 passages at 30 ug/ml by quantitative RT-PCR; type: functional, organism-based; conditions: Hepacivirus hominis; how it was run: as §3
Hepatitis C virus [30] = assay: Antiviral activity against HCV genotype 1b infected in human Huh-9-13 cells assessed as reduction in viral replication selected after 3 passages at 30 ug/ml by quantitative RT-PCR; type: functional, organism-based; conditions: Hepacivirus hominis; how it was run: as §3

| Compound | EC50 (Hepatitis C virus [6]) [nM] | EC50 (Hepatitis C virus [7]) [nM] | EC50 (Hepatitis C virus [8]) [nM] | EC50 (Hepatitis C virus [9]) [nM] | EC50 (Hepatitis C virus [10]) [nM] | EC50 (Hepatitis C virus [11]) [nM] | EC50 (Hepatitis C virus [12]) [nM] | other results |
| --- | --- | --- | --- | --- | --- | --- | --- | --- |
| [N-]=[N+]=N[C@]1(CO)O[C@@H](n2ccc(N)nc2=O)[C@H](O)[C@@H]1O [4'-AZIDOCYTIDINE] | 120 | 260 | 3380 | 15600 | 20 | 690 |  | Activity (Hepatitis C virus [1]): inactive; fold change (FC) (Hepatitis C virus [2]): 8; fold change (FC) (Hepatitis C virus [3]): 3; inhibition (Hepatitis C virus [4]): Active; inhibition (Hepatitis C virus [5]): inactive |
| C[C@@]1(O)[C@H](O)[C@@H](CO)O[C@H]1n1ccc(N)nc1=O | 110 | 210 | 30200 | 1160 | 40 | 1010 | 410 |  |
| CCC[C@H](NC(=O)[C@@H]1[C@H]2CCC[C@H]2CN1C(=O)[C@@H](NC(=O)[C@@H](NC(=O)c1cnccn1)C1CCCCC1)C(C)(C)C)C(=O)C(=O)NC1CC1 [TELAPREVIR] | 90 |  | 1020 |  | 790 | 14000 | 580 | inhibition at 0.82 µM (Hepatitis C virus [13]): 96.5%; inhibition at 5 µg/mL (Hepatitis C virus [14]): 96.5%; inhibition (Hepatitis C virus [15]): inactive; inhibition (Hepatitis C virus [16]): inactive; inhibition (Hepatitis C virus [17]): inactive; fold change (FC) (Hepatitis C virus [18]): 4 |
| C/C=C/C[C@@H](C)[C@@H](O)[C@H]1C(=O)N[C@@H](CC)C(=O)N(C)[C@H](C)C(=O)N(CC)[C@@H](C(C)C)C(=O)N[C@@H](C(C)C)C(=O)N(C)[C@@H](CC(C)C)C(=O)N[C@@H](C)C(=O)N[C@H](C)C(=O)N(C)[C@@H](CC(C)C)C(=O)N(C)[C@@H](CC(C)C)C(=O)N(C)[C@@H](C(C)C)C(=O)N1C [ALISPORIVIR] | 2720 | 3010 | 410 | 2760 | 4 | 360 | 40 | inhibition at 0.82 µM (Hepatitis C virus [13]): 96.5%; inhibition at 5 µg/mL (Hepatitis C virus [14]): 96.5%; inhibition (Hepatitis C virus [15]): inactive; inhibition (Hepatitis C virus [16]): inactive; Activity (Hepatitis C virus [19]): Active; inhibition (Hepatitis C virus [20]): inactive; inhibition (Hepatitis C virus [21]): inactive; Activity [22]: Non-toxic; Activity [23]: Non-toxic; Activity [24]: Non-toxic; inhibition (Hepatitis C virus [25]): Active; Activity (Hepatitis C virus [26]): Active |
| C/C=C/C[C@@H](C)[C@@H](O)[C@H]1C(=O)N[C@@H](CC)C(=O)N(C)CC(=O)N(C)[C@@H](CC(C)C)C(=O)N[C@@H](C(C)C)C(=O)N(C)[C@@H](CC(C)C)C(=O)N[C@@H](C)C(=O)N[C@H](C)C(=O)N(C)[C@@H](CC(C)C)C(=O)N(C)[C@@H](CC(C)C)C(=O)N(C)[C@@H](C(C)C)C(=O)N1C [CYCLOSPORINE] | 350 | 3850 | 400 | 1980 | 4 | 490 |  |  |
| COc1ccc2c(O[C@@H]3C[C@H]4C(=O)N[C@]5(C(=O)O)C[C@H]5/C=C\CCCCC[C@H](NC(=O)OC5CCCC5)C(=O)N4C3)cc(-c3csc(NC(C)C)n3)nc2c1 [CILUPREVIR] | 100 | 170 | 290 | 2160 | 1250 | 310 |  | inhibition (Hepatitis C virus [27]): inactive; fold change (FC) (Hepatitis C virus [28]): 50 |
| NC(=O)c1ncn([C@@H]2O[C@H](CO)[C@@H](O)[C@H]2O)n1 |  |  |  |  |  |  |  | inhibition (Hepatitis C virus [29]): inactive; inhibition (Hepatitis C virus [30]): inactive |

— ChEMBL document CHEMBL1649126, “Debio 025, a cyclophilin binding molecule, is highly efficient in clearing hepatitis C virus (HCV) replicon-containing cells when used alone or in combination with specifically targeted antiviral therapy for HCV (STAT-C) inhibitors” (Antimicrob Agents Chemother, 2009)
